ChEMBL document CHEMBL4665722, “Discovery of a novel selective water-soluble SMAD3 inhibitor as an antitumor agent” (Bioorg Med Chem Lett, 2020)
Values after ≈ are worked out from the molar mass of the structure shown. Active and inactive are the calls of the source. No cut-off for these calls is given here.

What was measured:
Lewis lung carcinoma [1] = test: Antitumor activity against mouse Lewis lung carcinoma cells allografted in ip dosed C57BL/6 mouse assessed as reduction in tumor weight administered for 20 consecutive days; details: dose microg/g 1.25-5, time 20.0 day
[2] = target: Mothers against decapentaplegic homolog 2 (Homo sapiens) (UniProt Q15796); test: Inhibition of TGF-beta induced SMAD2 phosphorylation in human A549 cells at 5 to 10 uM pretreated with compound for 2 hrs followed by TGF-beta stimulation by Western blot analysis; type: cell-based; details: dose microM 5-10, time 2.0 hrs
Outline: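 A549 cells pre-treated 2 h at 5 and 10 μM, then stimulated with 1 ng/mL TGF-β for 30 min. Lysates probed by western blot for phospho-SMAD2, SMAD2, phospho-SMAD3 and SMAD3. GAPDH served as loading control.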

Lewis lung carcinoma [3] = test: Antitumor activity against mouse Lewis lung carcinoma cells allografted in ip dosed C57BL/6 mouse assessed as reduction in tumor volume administered for 20 consecutive days; details: dose microg/g 1.25-5, time 20.0 day
Mus musculus = test: Induction of NK-mediated antitumor immunity in ip dosed C57BL/6 mouse allografted with mouse Lewis lung carcinoma cells assessed as increase in NK cell infiltration in tumor by immunofluorescent staining based assay; details: dose microg/g 1.25-5
[4] = Solubility of the compound in water; type: physicochemical
Outline: (§1)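 Solubility of free base or HCl salt measured in pure water and in phosphate buffer pH 7.4 at room temperature, quantified by HPLC.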

[5] = target: Mothers against decapentaplegic homolog 3 (Homo sapiens) (UniProt P84022); details: NIH3T3
[6] = Solubility of the compound in PBS buffer at pH 7.4; type: physicochemical
Outline: as §1

A549 = test: Cytotoxicity against human A549 cells assessed as inhibition of cell growth by MTT assay; type: functional; details: read-out: TD50 (the source's name)
Outline: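 A549 cell growth measured by MTT assay. Value is the concentration giving 50% growth inhibition relative to controls, mean of three experiments.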

Sequence of Mothers against decapentaplegic homolog 2 (Homo sapiens) (Q15796 whole entry): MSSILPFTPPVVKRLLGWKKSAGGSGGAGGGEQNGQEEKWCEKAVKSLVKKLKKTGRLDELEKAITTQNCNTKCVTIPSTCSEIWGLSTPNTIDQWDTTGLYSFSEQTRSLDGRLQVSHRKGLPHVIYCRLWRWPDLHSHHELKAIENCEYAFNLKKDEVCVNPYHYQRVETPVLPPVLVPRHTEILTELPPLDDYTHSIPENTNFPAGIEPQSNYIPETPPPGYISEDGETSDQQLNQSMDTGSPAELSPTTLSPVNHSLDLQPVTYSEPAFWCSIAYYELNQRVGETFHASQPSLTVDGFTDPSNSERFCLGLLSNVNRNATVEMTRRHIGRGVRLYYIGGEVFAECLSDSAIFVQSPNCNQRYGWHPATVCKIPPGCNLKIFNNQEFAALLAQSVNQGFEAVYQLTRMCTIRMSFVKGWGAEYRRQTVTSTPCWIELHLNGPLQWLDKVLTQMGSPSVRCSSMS
Sequence of Mothers against decapentaplegic homolog 3 (Homo sapiens) (P84022 2-425 limits assumed): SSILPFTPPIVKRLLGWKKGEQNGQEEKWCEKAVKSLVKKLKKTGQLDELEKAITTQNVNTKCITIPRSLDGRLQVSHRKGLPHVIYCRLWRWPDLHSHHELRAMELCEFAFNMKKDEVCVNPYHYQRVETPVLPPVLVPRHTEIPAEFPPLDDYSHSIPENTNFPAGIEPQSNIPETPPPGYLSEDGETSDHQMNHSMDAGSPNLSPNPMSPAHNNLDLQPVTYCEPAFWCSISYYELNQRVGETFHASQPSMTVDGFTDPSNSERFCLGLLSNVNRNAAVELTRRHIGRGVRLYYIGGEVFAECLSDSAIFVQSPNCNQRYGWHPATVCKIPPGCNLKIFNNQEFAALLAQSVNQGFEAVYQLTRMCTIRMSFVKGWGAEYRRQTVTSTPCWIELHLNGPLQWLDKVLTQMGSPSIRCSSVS

Row | inhibition [2] | solubility [6] | SMILES | CC50 (A549) | other results
1 | inactive | – | Cc1nc(C)c(CN2CC/C(=C\c3c(-c4ccccc4)n(C)c4ncccc34)C2=O)nc1C [listing 1 of 2 here] | – | Activity (Lewis lung carcinoma [1]): Dose-dependent effect; Activity (Lewis lung carcinoma [3]): Dose-dependent effect; Activity (Mus musculus): Dose-dependent effect
2 | inactive | – | COc1ccc(CN2CC/C(=C\c3c(-c4ccccc4)n(C)c4ncccc34)C2=O)cc1OC | – | –
3 | – | – | Cc1nc(C)c(CN2CC/C(=C\c3c(-c4ccccc4)n(C)c4ncccc34)C2=O)nc1C.Cl | – | solubility ([4]; water): > 94000 µg/mL
4 | – | 6 µg/mL | COc1cc2c(cc1OC)CN(C(=O)/C=C/c1c(-c3ccccc3)n(C)c3ncccc13)CC2.Cl | 18.7 µM | solubility [4]: 141 µg/mL; ED50 [5]: 4.53 µM
5 | – | 14 µg/mL (≈ 32 µM) | Cc1nc(C)c(CN2CC/C(=C\c3c(-c4ccccc4)n(C)c4ncccc34)C2=O)nc1C [listing 2 of 2 here] | 22 µM | –
